Assay results pooled from the literature.
Read-out: metabolic stability
Medium: liver microsomes

Compound | test system | setting | compound remaining [%]
CCCn1nc(C(=O)N2CCCCC2)c2c1CCC(NCc1ccc(N3CCCCC3)cc1)C2 (stereo not shown) | mouse | 10 µM, 1 h | 47
N#Cc1ccc(C[C@@H](NC(=O)Nc2ccc([N+](=O)[O-])cc2)C(=O)NCC2(c3ccccc3)CC2)cc1 | rat | 10 µM, 30 min, pH 7.4 | > 20
Cc1ccc2c(c1)nc(/C=C/c1cccc3cccnc13)n2-c1ccccc1 | rat | 1.5 µM, 0 h | 100
CS(=O)(=O)c1ccc(-c2cnc(N)c(-c3ccc(C(F)(F)F)nc3)c2)cc1 | male CD-1 mouse | 1 µM, 30 min | > 99
Cc1ncsc1-c1ccc(CNC(=O)[C@@H]2C[C@@H](O)CN2C(=O)[C@@H](NC(=O)CCCCCCCCCCNC(=O)O[C@H]2C[C@@H](C)C=C3C=C[C@H](C)[C@H](CC[C@@H]4C[C@@H](O)CC(=O)O4)[C@H]32)C(C)(C)C)cc1 | mouse | 1 µM, 45 min, pH 7.4 | 1.42
O=C(Nc1ccc(S(=O)(=O)N2CCC(Cl)CC2)cc1)c1ccc([N+](=O)[O-])o1 | mouse | 1 µM, 1 h, pH 7.4 | 0.02
CC(C)NCC(O)COc1cccc2ccccc12 (stereo not shown) | male rat | 1 µM, 30 min | < 7
Cc1ccc2c(c1)nc(CCc1cccc3cccnc13)n2-c1ccccc1 | rat | 1.5 µM, 30 min | 0.13
N#Cc1ccc(C[C@@H](NC(=O)Nc2ccc(F)cc2)C(=O)NCC2(c3ccc(OC(F)(F)F)cc3)CC2)cc1 | rat | 10 µM, 30 min, pH 7.4 | > 80
CCCn1nc(C(=O)N(C)C)c2c1CCC(NCc1ccc(F)cc1)C2 (stereo not shown) | mouse | 10 µM, 1 h | < 25
